One compound from ChEMBL document CHEMBL1133005, “Improving the oral bioavailability of the iron chelator HBED by breaking the symmetry of the intramolecular H-bond network” (J Med Chem, 2000) can be followed below.

For orientation: logP means the decadic logarithm of the partition coefficient of the neutral form, usually between octanol and water. Lower therefore signals lower lipophilicity.

What all share (assay type): physicochemical
The nature of series [1]: Evaluated for ionization constant (pKa4) by titrations performed in presence of a MeOH and at a dielectric constant of 56. As to conditions: MeOH cosolvent; read-out: pKa4. The method in brief: (§1)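 pH-metric titration in mixed water/cosolvent media (MeOH or EtOH, depending on the ligand) at several cosolvent proportions, each proportion setting the dielectric constant. Electrode calibrated with pH 7.00 phosphate buffer and standardized after a blank titration by a nonlinear semiempirical fit. Readings were converted to pcH to give concentration-scale constants.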

Series [2] in a line: Evaluated for ionization constant (pKa3) by titrations performed using the method of Yasuda and Shedlovsky. As to conditions: read-out: pKa3. Put shortly: (§2)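 Aqueous constants were extrapolated by the Yasuda–Shedlovsky method from pH-metric titrations run at several MeOH or EtOH cosolvent levels. Electrode calibrated with pH 7.00 phosphate buffer and standardized after a blank titration. Values are expressed on the pcH (-log[H+]) concentration scale.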

Series [3] is described as follows: Evaluated for ionization constant (pKa4) by titrations performed in presence of a MeOH and at a dielectric constant of 49. The conditions noted are these: MeOH cosolvent; read-out: pKa4. Put shortly:
as §1

The nature of series [4]: Evaluated for ionization constant (pKa1) by titrations performed using method of Yasuda and Shedlovsky. The conditions noted are these: read-out: pKa1. The method in brief:
as §2

The nature of series [5]: Evaluated for ionization constant (pKa2) by titrations performed using method of Yasuda and Shedlovsky. As to conditions: read-out: pKa2. Put shortly:
as §2

Series [6] is described as follows: Partition coefficient (logP) (cyclohexane). The method in brief: (§3)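 Free-ligand partition coefficients are measured by the pH-metric technique. This uses two linked titrations: a normal aqueous titration, then a two-phase titration in the presence of the partition solvent.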
The nature of series [7]: Evaluated for ionization constant (pKa4) by titrations performed using the method of Yasuda and Shedlovsky. The conditions noted are these: read-out: pKa4. Put shortly: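 Potentiometric pH titration. The electrode is calibrated with pH 7.00 phosphate buffer. A blank titration before each set standardizes the electrode by a nonlinear semiempirical equation, and readings are converted to the concentration scale pcH = −log[H+]. Runs use varying amounts of MeOH or EtOH cosolvent, and aqueous pKa values are extrapolated by the Yasuda–Shedlovsky method. Low pKa values (pH < 2) are determined by spectrophotometric titration.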

Series [8] in a line: Evaluated for ionization constant (pKa3) by titrations performed in presence of a MeOH and at a dielectric constant of 56. As to conditions: MeOH cosolvent; read-out: pKa3. The method in brief: as §1
The nature of series [9]: Evaluated for ionization constant (pKa2) by titrations performed in presence of a MeOH and at a dielectric constant of 62. The conditions noted are these: MeOH cosolvent, dielectric constant 62; read-out: pKa2. Put shortly: as §1
The nature of series [10]: Evaluated for ionization constant (pKa4) by titrations performed in presence of a MeOH and at a dielectric constant of 62. As to conditions: MeOH cosolvent; read-out: pKa4. Put shortly: as §1
Series [11] in a line: Evaluated for ionization constant (pKa2) by titrations performed in presence of a MeOH and at a dielectric constant of 49. The conditions noted are these: MeOH cosolvent, dielectric constant 49; read-out: pKa2. The method in brief: as §1
A short description of series [12]: Evaluated for ionization constant (pKa2) by titrations performed in presence of a MeOH and at a dielectric constant of 56. As to conditions: MeOH cosolvent, dielectric constant 56; read-out: pKa2. The method in brief: as §1
The nature of series [13]: Evaluated for ionization constant (pKa3) by titrations performed in presence of a MeOH and at a dielectric constant of 49. As to conditions: MeOH cosolvent; read-out: pKa3. The method in brief: as §1
The nature of series [14]: Evaluated for ionization constant (pKa1) by titrations performed in presence of a MeOH and at a dielectric constant of 62. As to conditions: MeOH cosolvent, dielectric constant 62; read-out: pKa1. Put shortly:
as §1

Series [15] is described as follows: Evaluated for ionization constant (pKa3) by titrations performed in presence of a MeOH and at a dielectric constant of 62. The conditions noted are these: MeOH cosolvent; read-out: pKa3. Put shortly:
as §1

Series [16] is described as follows: Partition coefficient (logP). As to conditions: octanol/water. Put shortly:
as §3

The nature of series [17]: Evaluated for ionization constant (pKa1) by titrations performed in presence of a MeOH and at a dielectric constant of 56. The conditions noted are these: MeOH cosolvent, dielectric constant 56; read-out: pKa1. The method in brief:
as §1

For `COC(=O)CN(CCN(CC(=O)OC)Cc1ccccc1O)Cc1ccccc1O`, the pKa in series [1] turned out to be 0.82; in series [2], 5.7; in series [3] it was 0.69; in series [4] it was 12.2; in [5], 10.9; in [7] it was 1.4. For the same compound, the pKa in [8] was 5.46; in series [9], 11.3; in series [10], 1.1; in series [11] it was 11.9; in series [12] it was 11.6; in series [13] it was 5.4. Moreover, the pKa came to 12.6 in series [14], 5.58 in series [15] and 12.9 in series [17]. Further, the lipophilicity (logP) in [6] came out at 2.11; in series [16] it was 2.86.
